# Test results reported in PubChem BioAssay AID489030 (Sanford-Burnham Center for Chemical Genomics, 2010).
# The whole screen tested about 330,000 compounds, of which about 2,400 (0.73%) were called active. The calls were made as follows: active = inhibition of at least 40% at 20 µM; inactive = the rest. Shown is part of a subset that was picked to be rich in actives.
# Biological target: Apoptotic protease-activating factor 1 (Homo sapiens) (UniProt O14727)
# Experiment: inhibitors of human Apaf-1 apoptosome, primary screen, biochemical, DEVD-Rh110 fluorescence, uHTS (AID 489030);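 also: plate controls were DMSO wells for no effect and DEVD-CHO caspase inhibitor wells for full effect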
# Conditions: reconstituted apoptosome caspase-3 activity, at 20 µM, active compounds read high
# In short: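 System: Apoptosome proteins | Medium: Hepes pH 7.5 with detergent and BSA | Also added: Cytochrome c trigger plus (Z-DEVD)2-Rh110 caspase-3 substrate | Incubation: 30 min compound preincubation, 50 min activation, room temperature | Detection: Rhodamine 110 fluorescence at Ex 480/Em 540 nm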
# Sequence of Apoptotic protease-activating factor 1 (Homo sapiens) (O14727 whole entry, looked up): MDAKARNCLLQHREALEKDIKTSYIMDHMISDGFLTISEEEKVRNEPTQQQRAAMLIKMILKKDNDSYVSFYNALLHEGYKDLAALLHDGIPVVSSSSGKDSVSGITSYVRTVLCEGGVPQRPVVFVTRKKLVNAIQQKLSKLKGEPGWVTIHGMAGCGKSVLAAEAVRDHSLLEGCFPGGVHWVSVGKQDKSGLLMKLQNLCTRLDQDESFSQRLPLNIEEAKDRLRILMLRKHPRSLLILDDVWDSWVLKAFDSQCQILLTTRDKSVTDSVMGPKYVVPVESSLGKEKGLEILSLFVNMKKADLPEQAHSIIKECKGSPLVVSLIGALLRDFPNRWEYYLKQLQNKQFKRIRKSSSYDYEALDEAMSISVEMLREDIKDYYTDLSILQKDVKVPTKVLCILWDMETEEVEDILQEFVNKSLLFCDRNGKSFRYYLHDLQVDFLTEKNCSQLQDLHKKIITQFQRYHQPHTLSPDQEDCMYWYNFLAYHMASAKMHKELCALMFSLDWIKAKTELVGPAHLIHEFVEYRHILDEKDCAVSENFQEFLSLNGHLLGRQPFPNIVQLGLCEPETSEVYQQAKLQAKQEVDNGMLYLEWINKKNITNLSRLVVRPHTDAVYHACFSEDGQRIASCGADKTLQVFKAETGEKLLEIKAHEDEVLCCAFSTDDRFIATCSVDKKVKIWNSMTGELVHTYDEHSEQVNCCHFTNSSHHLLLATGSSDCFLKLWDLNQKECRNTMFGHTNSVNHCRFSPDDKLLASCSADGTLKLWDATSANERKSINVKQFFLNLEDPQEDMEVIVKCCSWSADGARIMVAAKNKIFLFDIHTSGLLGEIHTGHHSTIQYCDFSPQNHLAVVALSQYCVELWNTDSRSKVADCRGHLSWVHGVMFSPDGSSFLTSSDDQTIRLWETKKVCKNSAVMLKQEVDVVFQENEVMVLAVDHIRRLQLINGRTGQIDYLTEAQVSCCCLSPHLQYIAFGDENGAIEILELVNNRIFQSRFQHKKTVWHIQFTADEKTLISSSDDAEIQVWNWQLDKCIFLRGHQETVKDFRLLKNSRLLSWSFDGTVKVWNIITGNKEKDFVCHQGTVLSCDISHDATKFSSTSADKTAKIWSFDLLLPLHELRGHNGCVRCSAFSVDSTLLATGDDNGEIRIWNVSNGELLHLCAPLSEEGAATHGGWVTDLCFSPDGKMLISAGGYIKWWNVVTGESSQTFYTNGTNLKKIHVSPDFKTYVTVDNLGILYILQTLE
row,SMILES,inhibition
1,N=c1ccn(CC(=O)NC(N)=O)c2ccccc12,-8.89% (inactive)
2,COc1ccc(Cn2cccc(NC(=O)Nc3ccc(C#N)cc3)c2=O)cc1,-0.047% (inactive)
3,COCCNC(=O)c1ccccc1-c1nc(-c2ccccc2Cl)no1,6.12% (inactive)
4,NS(=O)(=O)c1ccc(N2C(=O)C3C4CC(C(Br)C4Br)C3C2=O)cc1 (configuration not stated),4.73% (inactive)
5,CCN1C(=O)c2cccc3c(S(=O)(=O)Nc4ccccc4O)ccc1c23,5.31% (inactive)
6,CN(CCc1cn[nH]c1)C(=O)CC1C(=O)NCCN1Cc1cccc(Oc2ccccc2)c1 (configuration not stated),13% (inactive)
7,COc1ccc(-c2nc(N)sc2C2(O)C(=O)Nc3c(Br)cc(F)cc32)cc1OC (configuration not stated),3.73% (inactive)
8,CCCCCCc1cc2cc(-c3nnc(-c4ccccc4)o3)c(=O)oc2cc1O,67.8% (active)
9,O=C(CCNS(=O)(=O)c1ccccc1)NCCCc1ccccc1,4.81% (inactive)
10,CCC(C)Sc1nc2c(c(=O)[nH]c(=O)n2C)n1CC(O)COc1cccc2ccccc12 (configuration not stated),22.5% (inactive)
11,O=C(NC1CCCC1)C(c1c(F)cccc1Cl)N(C(=O)c1csnn1)C1CC1 (configuration not stated),6.38% (inactive)
12,CCOc1ccccc1NC(=O)Cn1nnc(C(=O)NCc2cccs2)c1N,-4.26% (inactive)
13,Cc1nn(Cc2ccccc2)c2c1C(c1ccccc1)C(C#N)=C(N)O2 (configuration not stated),7.58% (inactive)
14,COc1cc(OC)cc(-c2sc3ccc(OC)cc3c2-c2ccc3cc[nH]c3c2)c1,7.8% (inactive)
15,Cc1ccc(C)c(Cn2cnc3c(oc4ccccc43)c2=O)c1,-9.64% (inactive)
16,CCC(CO)Oc1cc(NC(=O)c2cccc3ccccc23)c2ncn(C(C)C)c2c1 (configuration not stated),29.6% (inactive)
17,O=C(Cc1cc(=O)[nH][nH]1)N/N=C/c1ccccc1[N+](=O)[O-],40.8% (active)
18,CC[C@@H](C)[C@@H]1CN([C@@H](C)CN2CCC[C@H]2CN2C(N)=NC[C@H]2C(C)C)C(=N)N1CCc1ccc(Cl)c(Cl)c1,25.3% (inactive)
19,COc1ccc(/C=C/c2c(-c3cccc(C)c3)oc3ccc(-c4ccc5c(c4)OCO5)cc23)cc1,-2.24% (inactive)
20,COc1ccc(C2C(C#N)=C(N)Oc3cc(N)ccc32)cc1OC (configuration not stated),-6.32% (inactive)
21,Cc1ccc(S(=O)(=O)N2CCN(c3ccccc3)CC2)cc1C,14.9% (inactive)
22,CC1CN(C(=S)Nc2cccc(F)c2)CC(C)O1 (configuration not stated),-7.38% (inactive)
23,CCOC(=O)Cn1nnnc1C,-24.4% (inactive)

row,SMILES,inhibition
1,Cc1ccc(NC2=NC(c3ccccc3)n3c(nc(C)cc3=O)N2)cc1 (configuration not stated),5.19% (inactive)
2,CC1(C)CC(=O)C2=C(C1)NCN(CCCN1CCOCC1)C2,4.48% (inactive)
3,C=CCn1c(N)c(C(=O)OCC(C)C)c2nc3ccccc3nc21,54.1% (active)
4,Cc1nn2cc(-c3ccc(Cl)cc3)cnc2c1Br,-6.41% (inactive)
5,Cc1cc(N2CCCC2)ccc1NC(=O)COc1ccc(Cl)cc1,62.2% (active)
6,CC(OC(=O)c1ccc(NS(=O)(=O)c2ccc3[nH]c(=O)[nH]c3c2)cc1)C(=O)Nc1cccc(Cl)c1Cl (configuration not stated),14% (inactive)
7,O=C(Nc1ccccc1Cl)NC1(C(=O)N2CCOCC2)CCCCC1,-1.88% (inactive)
8,COc1ccc(NS(=O)(=O)c2cccc3nsnc23)cc1Cl,-0.325% (inactive)
9,CCOC(=O)c1ccc(NC(=O)c2c(NCc3ccccc3)[nH]c(=O)[nH]c2=O)cc1,3.08% (inactive)
10,CCOc1ccc(N2CC(C(=O)N/N=C/c3sccc3C)CC2=O)cc1 (configuration not stated),-13.2% (inactive)
11,CCC(CC)c1nnc(NC(=O)C2=COCCO2)s1,3.27% (inactive)
12,CC(C)N(C(=O)[C@H]1C[C@H](CC(=O)NC(C)(C)C)C(=O)N2CCc3c([nH]c4ccc(Cl)cc34)[C@]12C)C(C)C,29.3% (inactive)
13,O=C1COc2ccc(S(=O)(=O)Nc3ccc(OC(F)(F)F)cc3)cc2N1,11.8% (inactive)
14,Cc1ccc(-c2cccc([C@H]3[C@@H]4C=CC[C@@H](C)[C@@H]4C(=O)N3Cc3ccccc3)c2)cc1,19.9% (inactive)
15,Cc1ccc(S(=O)(=O)N2CCN(C(=O)N3CCOCC3)CC2)c(C)c1,-7.82% (inactive)
16,COc1ccc(S(=O)(=O)N2CCCCC2)cc1NC(=O)C1CC(=O)N(c2ccc3c(c2)OCCO3)C1 (configuration not stated),18.5% (inactive)
17,O=C1CCCCC1C(=O)c1ccccc1 (configuration not stated),-20% (inactive)
18,CN1CCN(c2ccccc2NC(=O)COc2ccc(C3CCCCC3)cc2)CC1,43.6% (active)
19,Cc1ccc2c(Cl)c(C(=O)NCCCn3ccnc3)sc2c1,10.1% (inactive)
20,CCCCn1c(N)c(N(CCOC)C(=O)c2cccc(OCc3ccccc3)c2)c(=O)[nH]c1=O,0.864% (inactive)
21,CCC(CO)Oc1cc(NCc2ccccc2)c2ncn(C3CCCC3)c2c1 (configuration not stated),32.6% (inactive)
22,c1ccc(-n2nc3ccccc3n2)cc1,2.62% (inactive)
23,Cn1nnnc1SCC(=O)Nc1cccc(S(=O)(=O)N2CCCCC2)c1,7.72% (inactive)

row,SMILES,inhibition
1,O=C(O)COCC(=O)NCc1csc2ccc(Cl)cc12,-14.6% (inactive)
2,O=C(Nc1ccc(N2CCOCC2)cc1)c1ccc(-c2ccccc2[N+](=O)[O-])o1,2.89% (inactive)
3,O=C(Nc1cc(S(=O)(=O)N2CCOCC2)ccc1N1CCOCC1)c1c(F)cccc1Cl,-5.54% (inactive)
4,CCn1c(CN2C(=O)CSc3ccccc32)n[nH]c1=S,-18.9% (inactive)
5,O=C(CCCN1CCc2[nH]c3ccc(F)cc3c2C1)c1ccc(F)cc1,65% (active)
6,O=C(Nc1ccccc1C(=O)O)c1cc(S(=O)(=O)N2CCCCC2)cs1,-2.29% (inactive)
7,CCCCc1nc2cc(C(=O)N3CCCCC3CCO)ccc2o1 (configuration not stated),5.2% (inactive)
8,CC(Oc1ccc(Cl)cc1)c1ccnn1S(C)(=O)=O (configuration not stated),0.147% (inactive)
9,O=C1CSc2ccc(C(=O)NCc3ccccn3)cc2N1,-4.15% (inactive)
10,CC(=O)N=c1ncn(CC(COC(C)=O)OC(C)=O)c2nc[nH]c12 (configuration not stated),74.2% (active)
11,CC(=O)c1ccc(NC(=O)CSc2nc3ccccc3c(=O)n2CCCN2CCOCC2)cc1,2.62% (inactive)
12,O=S(=O)(c1cccc(C(F)(F)F)c1)N1CCN(c2cnccn2)CC1,-23.4% (inactive)
13,Cc1ccc(C(=O)N/N=C\c2cc(Br)c(Br)o2)cn1,75.4% (active)
14,COc1ccc(NC(=O)c2cccc3c2C(=O)N(CC2CCCO2)C3)cc1OC (configuration not stated),2.96% (inactive)
15,COc1nc(NC2CCCCC2)nc(N2CCCCCC2)n1,15.5% (inactive)
16,CCOCCCNS(=O)(=O)Cc1ccccc1,5.85% (inactive)
17,CC1(C)CC(=O)C=C(c2ccc3ncccc3c2)C1,-1.2% (inactive)
18,COc1ccc(OCCNC(=O)c2cc(C3CC3)nc3c2cnn3C(C)C)cc1,15% (inactive)
19,O=C(O)c1cc(Cl)c(Cl)cc1C(=O)Nc1cccc2ncccc12,80.4% (active)
20,OCCn1c(-c2ccccc2)csc1=Nc1ccccc1,16.7% (inactive)
21,CC(C)(C)C(=O)N1CCC[C@@]1(CO)C(=O)O,6.37% (inactive)
22,Cc1ccc(S(=O)(=O)N2CCN(C(=O)Cn3c(=O)cnc4ccccc43)CC2)c(C)c1,-0.646% (inactive)
23,CCC(=O)Nc1c(S(=O)(=O)c2ccccc2)c2nc3ccccc3nc2n1Cc1ccccc1,49.2% (active)

row,SMILES,inhibition
1,O=S(=O)(c1ccc(Br)cc1)N1CCC(c2nc3ccccc3[nH]2)CC1,6.06% (inactive)
2,Clc1ccccc1CSc1nnc(-c2ccco2)c(-c2ccco2)n1,49.9% (active)
3,CC(C)CC[n+]1ccn(C2=C([O-])c3ccccc3C(=O)/C2=N\S(=O)(=O)c2ccccc2)c1,55.3% (active)
4,CN(CC(=O)Nc1ccc(F)cc1)C(=O)c1ccc(-c2ccc(Cl)cc2)o1,22% (inactive)
5,OC(CNCC1CCCO1)Cn1c2ccc(Br)cc2c2cc(Br)ccc21 (configuration not stated),43.4% (active)
6,COc1ccc(OC)c(NC(=S)N2CCc3ccccc3C2)c1,-1.06% (inactive)
7,COc1cccc(OCc2nnc3n2N=C(c2ccccc2)C(CC(=O)O)S3)c1 (configuration not stated),-0.294% (inactive)
8,CC(=O)c1c(C)[nH]c(C(=O)COC(=O)CCOc2ccc(C)cc2)c1C,9.54% (inactive)
9,C[C@@H](CN1CCC[C@H]1CN1C(N)=NC[C@@H]1Cc1ccccc1)N1C[C@@H](Cc2ccccc2)N(CCCC2CCCC2)C1=N,70.9% (active)
10,CN(C)CCCN(C(=O)c1ccc(S(=O)(=O)N2CCCCCC2)cc1)c1nc2ccc(Br)cc2s1,60.4% (active)
11,O=S1(=O)CCC(NC(=S)SCc2ccccc2Br)C1 (configuration not stated),8.21% (inactive)
12,Cc1cccc(C)c1Nc1nnc(SCC(=O)NCCCN2CCCC2=O)s1,-3.15% (inactive)
13,O=C(O/N=C(/c1ccccc1)c1ccncc1)c1ccccc1[N+](=O)[O-],-9.34% (inactive)
14,COc1ccc(CNC(=O)c2ccc(NS(=O)(=O)c3ccc4[nH]c(=O)[nH]c4c3)cc2)cc1OC,8.25% (inactive)
15,CC[C@@H](C)[C@@H](C(=O)N1CCN(C(=O)OC(C)(C)C)CC1)n1cc(CCC(=O)O)nn1,-7.69% (inactive)
16,O=C(c1snnc1-c1ccccc1)N1CCOCC1,-11.7% (inactive)
17,Cc1cc(C)c(C(N)=O)c(Cl)n1,-5.56% (inactive)
18,COc1ccc(NC(=O)CN(Cc2ccccc2)S(C)(=O)=O)cc1OC,40.8% (active)
19,c1ccc2c(CCN3CCNC[C@H]3Cc3cccc4ccccc34)cccc2c1,67% (active)
20,COCCn1nnnc1C(c1cc2ccc(OC)cc2[nH]c1=O)N1CCc2ccccc2C1 (configuration not stated),56.8% (active)
21,COc1ccc(N(CCC(=O)NCCc2ccccc2)S(=O)(=O)c2ccc(C)cc2C)cc1,54.9% (active)
22,CC(C)OCCCNC(=O)CN1C(=O)/C(=C/c2ccccc2F)Oc2ccccc21,11% (inactive)
23,CCc1ccc(CN(C)C(=O)CCc2nnc(-c3ccc(-c4ccccc4)cc3)o2)nc1,12.9% (inactive)
